Converted amounts (≈) assume the structure as drawn. The source made the active and inactive calls. The calls are words filed in the database; no cut-off is given here.
Columns and labels:
[1] = test system: Mycobacterium kansasii; assay: Antimycobacterial activity against Mycobacterium kansasii My 235/80 after 21 days; type: functional; conditions: My 235/80, 504 h
Method in brief: (§1)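 Micromethod MIC in Šula's semisynthetic medium at 37 °C. Compounds added in DMSO at 1000 down to 0.032 µmol/L. Isoniazid standard in sterile water at 0.5–250 µmol/L. Inocula: H37Rv 10^3, M. avium 10^5, M. kansasii 10^4. Read at 14 and 21 d, plus 7 d for M. kansasii.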

[2] = test system: Mycobacterium tuberculosis; assay: Antimycobacterial activity against Mycobacterium tuberculosis H37Rv My 331/88 after 14 days; type: functional; conditions: H37Rv My 331/88, 336 h; method in brief: as §1
[3] = test system: Candida albicans; assay: Antifungal activity against Candida albicans ATCC 44859 after 48 hrs by broth microdilution method; type: functional; conditions: ATCC 44859, 48 h
Method in brief: (§2)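 Broth microdilution in RPMI 1640 with glutamine, fluconazole as reference. For yeasts, MIC is ≥80% growth reduction (IC80) versus control. For filamentous fungi, the value is expressed as IC50. Readings at 24 and 48 h.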

[4] = test system: Mycobacterium avium; assay: Antimycobacterial activity against isoniazid, rifampicin, ethambutol and ofloxacin-resistant Mycobacterium avium My 330/88 after 21 days; type: functional; conditions: My 330/88, 504 h; method in brief: as §1
[5] = test system: Lichtheimia corymbifera; assay: Antifungal activity against Absidia corymbifera 272 after 48 hrs by broth microdilution method; type: functional; conditions: Lichtheimia corymbifera, 272, 48 h; method in brief: as §2
[6] = test system: Mycobacterium kansasii; assay: Antimycobacterial activity against Mycobacterium kansasii 6509/96 after 14 days; type: functional; conditions: 6509/96, 336 h; method in brief: as §1
[7] = test system: Escherichia coli; assay: Antibacterial activity against Escherichia coli CCM 4517 at 500 micromol/L after 24 to 48 hrs by broth microdilution method; type: functional, organism-based
Method in brief: (§3)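 Broth microdilution in Mueller–Hinton broth, compounds dissolved in DMSO, tested over a dilution series from 500 downward. MIC taken as ≥95% growth reduction (IC95) versus drug-free control. Benzylpenicillin comparator. Readings at 24 and 48 h.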

[8] = test system: Staphylococcus aureus; assay: Antibacterial activity against Staphylococcus aureus CCM 4516/08 after 48 hrs by broth microdilution method; type: functional; conditions: CCM 4516/08, 48 h; method in brief: as §3
[9] = test system: Mycobacterium avium; assay: Antimycobacterial activity against isoniazid, rifampicin, ethambutol and ofloxacin-resistant Mycobacterium avium My 330/88 after 14 days; type: functional; conditions: My 330/88, 336 h; method in brief: as §1
[10] = test system: Klebsiella pneumoniae; assay: Antibacterial activity against ESBL-positive Klebsiella pneumoniae J 14368/08 at 500 micromol/L after 24 to 48 hrs by broth microdilution method; type: functional, organism-based; method in brief: as §3
[11] = test system: Pichia kudriavzevii; assay: Antifungal activity against Candida krusei E28 after 24 hrs by broth microdilution method; type: functional; conditions: E28, 24 h; method in brief: as §2
[12] = test system: Aspergillus fumigatus; assay: Antifungal activity against Aspergillus fumigatus 231 after 24 hrs by broth microdilution method; type: functional; conditions: Aspergillus fumigatus, 231, 24 h; method in brief: as §2
[13] = test system: Staphylococcus epidermidis; assay: Antibacterial activity against Staphylococcus epidermidis H 6966/08 after 24 hrs by broth microdilution method; type: functional; conditions: H 6966/08, 24 h; method in brief: as §3
[14] = test system: Mycobacterium kansasii; assay: Antimycobacterial activity against Mycobacterium kansasii 6509/96 after 7 days; type: functional; conditions: 6509/96, 168 h; method in brief: as §1
[15] = test system: Enterococcus sp.; assay: Antibacterial activity against Enterococcus sp. J 14365/08 at 500 micromol/L after 24 to 48 hrs by broth microdilution method; type: functional, organism-based; method in brief: as §3
[16] = test system: Staphylococcus epidermidis; assay: Antibacterial activity against Staphylococcus epidermidis H 6966/08 after 48 hrs by broth microdilution method; type: functional; conditions: H 6966/08, 48 h; method in brief: as §3
[17] = test system: Trichosporon asahii; assay: Antifungal activity against Trichosporon asahii 1188 after 24 hrs by broth microdilution method; type: functional; conditions: Trichosporon asahii, 1188, 24 h; method in brief: as §2
[18] = test system: HepG2; assay: Cytotoxicity against human HepG2 cells after 24 hrs by CellTiter assay; type: cell-based; conditions: HepG2, 24 h
Method in brief: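 HepG2 cells (passage 27–33) in MEM with 10% FBS, L-glutamine and NEAA, seeded at 1×10^4 per well. Treated next day with compounds at 0.1–100 µM (or 0.1–25 µmol/L), triplicates, <1% DMSO, for 24 h at 37 °C, 5% CO2. MTS reagent added for 2 h, absorbance read at 490 nm. IC50 taken against untreated (100%) and 10% DMSO (0%) controls.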

[19] = test system: Trichophyton mentagrophytes; assay: Antifungal activity against Trichophyton mentagrophytes 445 after 72 hrs by broth microdilution method; type: functional; conditions: Trichophyton mentagrophytes, 445, 72 h
Method in brief: (§4)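 Filamentous dermatophyte tested by broth microdilution in RPMI 1640 with glutamine, fluconazole as reference. Value expressed as IC50 relative to growth control. Read at 72 and 120 h.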

[20] = test system: Candida albicans; assay: Antifungal activity against Candida albicans ATCC 44859 after 24 hrs by broth microdilution method; type: functional; conditions: ATCC 44859, 24 h; method in brief: as §2
[21] = test system: Trichosporon asahii; assay: Antifungal activity against Trichosporon asahii 1188 after 48 hrs by broth microdilution method; type: functional; conditions: Trichosporon asahii, 1188, 48 h; method in brief: as §2
[22] = test system: Staphylococcus aureus; assay: Antibacterial activity against methicillin-resistant Staphylococcus aureus H 5996/08 after 24 hrs by broth microdilution method; type: functional; conditions: H 5996/08, 24 h; method in brief: as §3
[23] = test system: Mycobacterium kansasii; assay: Antimycobacterial activity against Mycobacterium kansasii 6509/96 after 21 days; type: functional; conditions: 6509/96, 504 h; method in brief: as §1
[24] = test system: Mycobacterium kansasii; assay: Antimycobacterial activity against Mycobacterium kansasii My 235/80 after 7 days; type: functional; conditions: My 235/80, 168 h; method in brief: as §1
[25] = test system: Klebsiella pneumoniae; assay: Antibacterial activity against Klebsiella pneumoniae D 11750/08 at 500 micromol/L after 24 to 48 hrs by broth microdilution method; type: functional, organism-based; method in brief: as §3
[26] = test system: Staphylococcus aureus; assay: Antibacterial activity against methicillin-resistant Staphylococcus aureus H 5996/08 after 48 hrs by broth microdilution method; type: functional; conditions: H 5996/08, 48 h; method in brief: as §3
[27] = test system: Nakaseomyces glabratus; assay: Antifungal activity against Candida glabrata 20/I at 500 micromol/L after 24 to 48 hrs by broth microdilution method; type: functional, organism-based; method in brief: as §2
[28] = test system: Pseudomonas aeruginosa; assay: Antibacterial activity against Pseudomonas aeruginosa CCM 1961 at 500 micromol/L after 24 to 48 hrs by broth microdilution method; type: functional, organism-based; method in brief: as §3
[29] = test system: Mycobacterium kansasii; assay: Antimycobacterial activity against Mycobacterium kansasii My 235/80 after 14 days; type: functional; conditions: My 235/80, 336 h; method in brief: as §1
[30] = test system: Trichophyton mentagrophytes; assay: Antifungal activity against Trichophyton mentagrophytes 445 after 120 hrs by broth microdilution method; type: functional; conditions: Trichophyton mentagrophytes, 445, 120 h; method in brief: as §4
[31] = test system: Mycobacterium tuberculosis; assay: Antimycobacterial activity against Mycobacterium tuberculosis H37Rv My 331/88 after 21 days; type: functional; conditions: H37Rv My 331/88, 504 h; method in brief: as §1
[32] = test system: Pichia kudriavzevii; assay: Antifungal activity against Candida krusei E28 after 48 hrs by broth microdilution method; type: functional; conditions: E28, 48 h; method in brief: as §2
[33] = test system: Candida tropicalis; assay: Antifungal activity against Candida tropicalis 156 at 500 micromol/L after 24 to 48 hrs by broth microdilution method; type: functional, organism-based; method in brief: as §2
[34] = test system: Aspergillus fumigatus; assay: Antifungal activity against Aspergillus fumigatus 231 after 48 hrs by broth microdilution method; type: functional; conditions: Aspergillus fumigatus, 231, 48 h; method in brief: as §2
[35] = test system: Staphylococcus aureus; assay: Antibacterial activity against Staphylococcus aureus CCM 4516/08 after 24 hrs by broth microdilution method; type: functional; conditions: CCM 4516/08, 24 h; method in brief: as §3
[36] = test system: Lichtheimia corymbifera; assay: Antifungal activity against Absidia corymbifera 272 after 24 hrs by broth microdilution method; type: functional; conditions: Lichtheimia corymbifera, 272, 24 h; method in brief: as §2

Structure (SMILES)	MIC [1]	MIC [2]	MIC80 [3]	MIC [4]	MIC50 [5]	MIC [6]	Activity [7]	MIC95 [8]	MIC [9]	Activity [10]	MIC80 [11]	MIC50 [12]	MIC95 [13]	MIC [14]	Activity [15]	MIC95 [16]	MIC80 [17]	IC50 [18]	MIC50 [19]	MIC80 [20]	other results
CCOP(=O)(OCC)Oc1ccc(Br)cc1C(=O)Nc1ccc(F)cc1	16 µM (≈ 7.14 µg/mL)	8 µM (≈ 3.57 µg/mL)	> 500 µM	32 µM (≈ 14.3 µg/mL)	> 500 µM	8 µM (≈ 3.57 µg/mL)	inactive	> 500 µM	32 µM (≈ 14.3 µg/mL)	inactive	> 500 µM	> 500 µM	> 500 µM	8 µM (≈ 3.57 µg/mL)	inactive	> 500 µM	> 500 µM	7.4 µM	500 µM (≈ 223 µg/mL)	> 500 µM	MIC80 [21]: > 500 µM; MIC95 [22]: 500 µM (≈ 223 µg/mL); MIC [23]: 16 µM (≈ 7.14 µg/mL); MIC [24]: 8 µM (≈ 3.57 µg/mL); Activity [25]: inactive; MIC95 [26]: 500 µM (≈ 223 µg/mL); Activity [27]: inactive; Activity [28]: inactive; MIC [29]: 16 µM (≈ 7.14 µg/mL); MIC50 [30]: 500 µM (≈ 223 µg/mL); MIC [31]: 8 µM (≈ 3.57 µg/mL); MIC80 [32]: > 500 µM; Activity [33]: inactive; MIC50 [34]: > 500 µM; MIC95 [35]: > 500 µM; MIC50 [36]: > 500 µM
CCOP(=O)(OCC)Oc1ccc(Cl)cc1C(=O)Nc1cccc(Br)c1	8 µM (≈ 3.7 µg/mL)	4 µM (≈ 1.85 µg/mL)	> 500 µM	16 µM (≈ 7.4 µg/mL)	> 500 µM	8 µM (≈ 3.7 µg/mL)	inactive	31.2 µM (≈ 14.5 µg/mL)	16 µM (≈ 7.4 µg/mL)	inactive	> 500 µM	> 500 µM	15.6 µM (≈ 7.23 µg/mL)	8 µM (≈ 3.7 µg/mL)	inactive	31.2 µM (≈ 14.5 µg/mL)	> 500 µM	1.81 µM	15.6 µM (≈ 7.23 µg/mL)	> 500 µM	MIC80 [21]: > 500 µM; MIC95 [22]: 31.2 µM (≈ 14.5 µg/mL); MIC [23]: 8 µM (≈ 3.7 µg/mL); MIC [24]: 4 µM (≈ 1.85 µg/mL); Activity [25]: inactive; MIC95 [26]: 62.5 µM (≈ 28.9 µg/mL); Activity [27]: inactive; Activity [28]: inactive; MIC [29]: 8 µM (≈ 3.7 µg/mL); MIC50 [30]: 15.6 µM (≈ 7.23 µg/mL); MIC [31]: 4 µM (≈ 1.85 µg/mL); MIC80 [32]: > 500 µM; Activity [33]: inactive; MIC50 [34]: > 500 µM; MIC95 [35]: 15.6 µM (≈ 7.23 µg/mL); MIC50 [36]: > 500 µM
